Holding throughout (type): functional
Test [1] deals with Radical scavenging activity. In words: Antioxidant activity assessed as DPPH free radical scavenging activity measured as remaining DPPH at 100 uM after 60 mins by spectrophotometric analysis relative to control. In a few lines: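 100 μM compound in ethanol mixed 1:9 with 0.002% (w/v) ethanolic DPPH. Absorbance at 517 nm after 60 min, compared with an ethanol control. Value is percent of DPPH remaining, run in triplicate.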

A short description of test [2]: Antioxidant activity assessed as hydroxyl radical scavenging activity at 5 uM after 1 hr by 2-Deoxy-D-ribose degradation assay in presence of FeCl3 and EDTA. The gist of the method: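 The 1 mL mixture held 10 mM KH2PO4-KOH pH 7.4, 2-deoxy-D-ribose, FeCl3 made up in 2 mM Na2EDTA, H2O2, ascorbic acid and 5 μM compound added from DMSO. It was incubated 1 h at 37 °C, then thiobarbituric acid in NaOH and trichloroacetic acid were added and it was heated 15 min at 100 °C. Absorbance was read at 535 nm. Controls: no compound (100% MDA) and no deoxyribose (blank). Triplicate.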

Test [3] is described as follows: Antioxidant activity assessed as hydroxyl radical scavenging activity at 5 uM after 1 hr by 2-Deoxy-D-ribose degradation assay in presence of FeCl3. The gist of the method:
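Hydroxyl radical attack on 2-deoxy-D-ribose in 10 mM KH2PO4-KOH pH 7.4 with FeCl3 made up in buffer (no EDTA), H2O2, ascorbic acid and 5 μM compound from DMSO. Incubated 1 h at 37 °C. TBA/TCA was added, the mixture heated at 100 °C for 15 min, and MDA read at 535 nm. Result is percent protection against the compound-free control. Triplicate.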

The test system of test [4] is Radical scavenging activity. In words: Antioxidant activity assessed as DPPH free radical scavenging activity measured as remaining DPPH at 100 uM after 5 mins by spectrophotometric analysis relative to control.
Test [5] has as its system Radical scavenging activity. In words: Antioxidant activity assessed as DPPH free radical scavenging activity after 60 mins by spectrophotometric analysis. The gist of the method:
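Compound in ethanol, 1 to 100 μM, combined 1:9 with 0.002% (w/v) ethanolic DPPH; absorbance read at 517 nm after 60 min against an ethanol-only control. Triplicate measurements. Inhibition of discoloration expressed as percent of control; IC50 (concentration scavenging 50% of DPPH) obtained from the inhibition curve.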

The test system of test [6] is Radical scavenging activity. As to the kind of experiment: Antioxidant activity assessed as DPPH free radical scavenging activity measured as remaining DPPH at 10 uM after 5 mins by spectrophotometric analysis relative to control.
Test [7] deals with Radical scavenging activity. In words: Antioxidant activity assessed as DPPH free radical scavenging activity measured as remaining DPPH at 10 uM after 2 mins by spectrophotometric analysis relative to control.

pIC50: −log10 of the molar value.

The values below come from ChEMBL document CHEMBL3286332, “Synthesis and radical scavenging activity of phenol-imidazole conjugates” (Bioorg Med Chem Lett, 2014).

Turning to `COc1ccc(-n2cnc(C#N)c2/N=C/c2c(O)cc(O)cc2O)cc1`, the DPPH remaining in test [1] was determined as 48.3%. For the same molecule, the Activity stood at 62% in test [2] and 16% in test [3].
With `N#Cc1ncn(-c2ccc(O)cc2)c1/N=C/c1c(O)cc(O)cc1O`, the DPPH remaining in test [1] came out at 45.9%. The results for the Activity in test [4], in test [2] and in test [3] were under 50%, 55% and 17%, respectively.
For the molecule `N#Cc1ncn(-c2ccc(O)cc2)c1/N=C/c1cc(O)c(O)c(O)c1`, the negative logarithm of the IC50 (pIC50) in test [5] is 5.32. For the same molecule, the Activity in test [6] is under 50%; in test [7], under 50%; in test [2], 49%; in test [3], 51%.
Turning to `COc1ccc(-n2cnc(C#N)c2/N=C/c2ccc(O)c(O)c2O)cc1`, the pIC50 in test [5] is 5.14. The Activity in test [2] came to 57%; in test [3], 25%.
The matching figures for `Cn1cnc(C#N)c1/N=C/c1ccc(O)c(O)c1O`: 5.15, 54% and 37%.
`Cn1cnc(C#N)c1/N=C/c1c(O)cc(O)cc1O`: the DPPH remaining in test [1] came to 49.9%. Besides, the Activity in test [2] is 54%; in test [3], 18%.
Consider `Cc1c(C)c2c(c(C)c1O)CCC(C)(C(=O)O)O2` (centres undefined) [TROLOX], for which, in test [5], the pIC50 was 5.02. Moreover, the Activity in test [2] came out at 53%; in test [3] it was 31%.
As for `N#Cc1ncn(-c2ccc(O)cc2)c1N`, in test [1], the DPPH remaining amounted to 94.8%. The Activity is 47% in test [2] and 57% in test [3].
Turning to `COc1ccc(-n2cnc(C#N)c2/N=C/c2cc(O)c(O)c(O)c2)cc1`, the negative logarithm of the IC50 (pIC50) in test [5] was 5.40. Moreover, the Activity in test [2] was found to be 51%; in test [3], 42%.
The matching figures for `N#Cc1ncn(-c2ccc(F)cc2)c1/N=C/c1ccc(O)c(O)c1O`: 5.08, 53% and 34%.
As for `O=Cc1cc(O)c(O)c(O)c1`, the pIC50 in test [5] is 5.22. For the same molecule, the Activity is 50% in test [2] and 38% in test [3].
Consider `N#Cc1ncn(-c2ccc(O)cc2)c1/N=C/c1ccc(O)c(O)c1O`, for which, in test [5], the negative logarithm of the IC50 (pIC50) was 5.14. Besides, the results for the Activity in test [6], in test [2] and in test [3] were under 50%, 38% and 28%, respectively.
As for `O=Cc1ccc(O)c(O)c1` [PROTOCATECHUALDEHYDE], in test [5], the pIC50 is 5.27. Also, the Activity in test [2] came to 51%; in test [3], 35%.
The like results for `O=Cc1ccc(O)c(O)c1O` were, in that order, 4.94, 46% and 34%.
The like results for `COc1ccc(-n2cnc(C#N)c2/N=C/c2ccc(O)c(O)c2)cc1` were, in that order, 5.39, 61% and 17%.
The matching figures for `Cn1cnc(C#N)c1/N=C/c1ccc(O)c(O)c1`: 5.42, 52% and 27%.
For the molecule `COc1cc(C=O)ccc1O`, the DPPH remaining in test [1] turned out to be 97.6%. The Activity in test [2] worked out at 37%; in test [3] it was 30%.
With `N#Cc1ncn(-c2ccc(F)cc2)c1/N=C/c1ccc(O)c(O)c1`, the negative-log IC50 (pIC50) in test [5] was 5.36. Besides, the results for the Activity in test [2] and in test [3] were 58% and 11%, respectively.
`N#Cc1ncn(-c2ccc(F)cc2)c1N`: the DPPH remaining in test [1] was determined as 94.1%. Moreover, the results for the Activity in test [2] and in test [3] were 50% and 19%, respectively.
The matching figures for `COc1ccc(-n2cnc(C#N)c2N)cc1`: 94.2%, 46% and 29%.
The like results for `Cn1cnc(C#N)c1N` were, in that order, 94.2%, 54% and 23%.
`Cn1cnc(C#N)c1/N=C/c1cc(O)c(O)c(O)c1`: the negative-log IC50 (pIC50) in test [5] is 5.33. In addition, the results for the Activity in test [2] and in test [3] were 54% and 44%, respectively.
In the case of `N#Cc1ncn(-c2ccc(O)cc2)c1/N=C/c1ccc(O)c(O)c1`, the negative-log IC50 (pIC50) in test [5] was 5.49. Besides, the Activity was under 50% in test [6], under 50% in test [7], 60% in test [2] and 38% in test [3].
In the case of `O=Cc1c(O)cc(O)cc1O`, in test [1], the DPPH remaining was determined as 91.2%. For the same molecule, the results for the Activity in test [2] and in test [3] were 42% and 36%, respectively.
Take `N#Cc1ncn(-c2ccc(F)cc2)c1/N=C/c1cc(O)c(O)c(O)c1`: in test [5], the negative-log IC50 (pIC50) is 5.24. In addition, the Activity is 54% in test [2] and 30% in test [3].
Consider `COc1ccc(-n2cnc(C#N)c2/N=C/c2ccc(O)c(OC)c2)cc1`, for which the DPPH remaining in test [1] stood at 88.6%. The Activity in test [2] was determined as 47%; in test [3], 12%.
